Results reported in ChEMBL document CHEMBL4138092, “Antibacterial activity and mechanism of action of the benzazole acrylonitrile-based compounds: In vitro, spectroscopic, and docking studies” (2017).
In brackets after ≈: the same amount, converted by molar mass. Activity calls are given as the source filed them. No cut-off for these calls is given here.

Tests used:
[1] = system: Bacillus spizizenii; assay: Antibacterial activity against Bacillus subtilis ATCC 6633 after 24 to 48 hrs by agar well diffusion method; type: functional
Outline: (§1)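 Mueller Hinton agar plates spread with bacteria (10⁶ cells/ml). Wells were filled with 50 µl of compound and incubated at 37 °C for 24–48 h. The inhibition zone diameter (mm) was measured with a transparent scale. Amoxicillin 5.0 mg/ml at 50 µl/well served as the positive control.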

[2] = system: Escherichia coli; assay: Antibacterial activity against Escherichia coli ATCC 25922 after 24 to 48 hrs by agar well diffusion method; type: functional; outline: as §1
[3] = system: Escherichia coli; assay: Antibacterial activity against Escherichia coli ATCC 25922 after 24 hrs by agar well diffusion method; type: functional; settings: ATCC 25922, 24 h
[4] = system: Pseudomonas aeruginosa; assay: Antibacterial activity against Pseudomonas aeruginosa ATCC 27853 after 24 hrs by agar well diffusion method; type: functional; settings: ATCC 27853, 24 h
[5] = system: Bacillus spizizenii; assay: Antibacterial activity against Bacillus subtilis ATCC 6633 after 24 hrs by agar well diffusion method; type: functional; settings: ATCC 6633, 24 h
[6] = system: Staphylococcus aureus; assay: Antibacterial activity against Staphylococcus aureus ATCC 25923 after 24 hrs by agar well diffusion method; type: functional; settings: ATCC 25923, 24 h
[7] = system: Staphylococcus aureus; assay: Antibacterial activity against Staphylococcus aureus ATCC 25923 after 24 to 48 hrs by agar well diffusion method; type: functional; outline: as §1
[8] = system: Pseudomonas aeruginosa; assay: Antibacterial activity against Pseudomonas aeruginosa ATCC 27853 after 24 to 48 hrs by agar well diffusion method; type: functional; outline: as §1
[9] = molecular target: Beta-lactamase (Escherichia coli) (UniProt Q53TY8); assay: Binding affinity to Escherichia coli beta-lactamase in phosphate buffer at pH 7.4 at 6 10^-5M by CD spectral analysis
Outline: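 Successive additions of compound (6 × 10^-5 M) were made to 1.0 mL β-lactamase in phosphate buffer pH 7.4. CD spectra were recorded at 25 °C over 200–700 nm, scan speed 50 nm/min, bandwidth 1 nm.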

[10] = system: Escherichia coli; assay: Induction of morphological changes in Escherichia coli ATCC 25922 assessed as cell rupture at 0.2 ppm after 2 hrs by uranyl acetate staining based transmission electron microscopic analysis; type: functional, organism-based
Outline: (§2)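 E. coli was exposed for 2 h, alongside untreated controls processed identically. Pellets were fixed in Karnovsky's fixative (2% paraformaldehyde, 2.5% glutaraldehyde) for 3–4 h at 25 °C, then washed in 0.1 M phosphate pH 7.2. Cells were adsorbed onto formvar-carbon copper grids and stained 5 min in […] aqueous uranyl acetate. Grids were imaged by TEM at 80 kV.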

[11] = system: Bifidobacterium longum subsp. infantis; assay: Inhibition of beta-lactamase in Bifidobacterium infantis assessed as potentiation of amoxicillin induced antibacterial activity at 10 to 100% amoxicillin to compound dilution after 24 hrs by agar well diffusion method
Outline: (§3)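 Amoxicillin (1.0 µg/ml) was combined with test compound and diluted to 100, 80, 60, 40, 10 and 5%. The mixtures were serially diluted in sterile water, and 100 µl was added to 900 µl nutrient broth. Tubes were inoculated with 10 µl of 10⁵ cells/ml and held 24 h at 37±1 °C. Growth/no growth was scored visually. Controls were bacteria in broth alone and sterile broth alone.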

[12] = system: Bifidobacterium longum subsp. infantis; assay: Inhibition of beta-lactamase in Bifidobacterium infantis assessed as potentiation of amoxicillin induced antibacterial activity by measuring amoxicillin MIC after 24 hrs by agar well diffusion method (reference value: 1.5 ug/ml); outline: as §3
[13] = system: Escherichia coli; assay: Induction of morphological changes in Escherichia coli ATCC 25922 assessed as cell crack at 0.2 ppm after 2 hrs by uranyl acetate staining based transmission electron microscopic analysis; type: functional, organism-based; outline: as §2
[14] = system: Escherichia coli ATCC 25922; assay: Inhibition of beta-lactamase in Escherichia coli ATCC 25922 assessed as potentiation of amoxicillin induced antibacterial activity at 5% amoxicillin to compound dilution after 24 hrs by agar well diffusion method; outline: as §3
[15] = system: Escherichia coli ATCC 25922; assay: Inhibition of beta-lactamase in Escherichia coli ATCC 25922 assessed as potentiation of amoxicillin induced antibacterial activity by measuring amoxicillin MIC after 24 hrs by agar well diffusion method (reference value: 1.5 ug/ml); outline: as §3
[16] = molecular target: Beta-lactamase (Staphylococcus aureus) (UniProt P00807); assay: Inhibition of beta-lactamase in Staphylococcus aureus ATCC 25923 assessed as potentiation of amoxicillin induced antibacterial activity by measuring amoxicillin MIC after 24 hrs by agar well diffusion method (reference value: 1.5 ug/ml); outline: as §3
[17] = molecular target: Beta-lactamase (Pseudomonas aeruginosa) (UniProt Q8RL90); assay: Inhibition of beta-lactamase in Pseudomonas aeruginosa ATCC 27853 assessed as potentiation of amoxicillin induced antibacterial activity at 5% amoxicillin to compound dilution after 24 hrs by agar well diffusion method; outline: as §3
[18] = molecular target: Beta-lactamase (Staphylococcus aureus) (UniProt P00807); assay: Inhibition of beta-lactamase in Staphylococcus aureus ATCC 25923 assessed as potentiation of amoxicillin induced antibacterial activity after 24 hrs by agar well diffusion method; outline: as §3
[19] = system: Escherichia coli; assay: Induction of morphological changes in Escherichia coli ATCC 25922 assessed as cell damage at 0.2 ppm after 2 hrs by uranyl acetate staining based transmission electron microscopic analysis; type: functional, organism-based; outline: as §2
[20] = molecular target: Beta-lactamase (Staphylococcus aureus) (UniProt P00807); assay: Inhibition of beta-lactamase in Staphylococcus aureus ATCC 25923 assessed as potentiation of amoxicillin induced antibacterial activity at 5% amoxicillin to compound dilution after 24 hrs by agar well diffusion method; outline: as §3
[21] = molecular target: Beta-lactamase (Escherichia coli) (UniProt Q53TY8); assay: Binding affinity to Escherichia coli beta-lactamase in phosphate buffer at pH 7.4 at 6 10^-5M after 3 mins by UV-vis spectroscopic analysis
Outline: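 Compound at 6 × 10^-5 M in 0.01 M phosphate buffer pH 7.4 was titrated with 10 µl aliquots of 1 × 10^-6 M β-lactamase. Absorbance spectra were recorded at 200–700 nm after 3 min equilibration per addition, continuing until no further change (saturation).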

[22] = molecular target: Beta-lactamase (Pseudomonas aeruginosa) (UniProt Q8RL90); assay: Inhibition of beta-lactamase in Pseudomonas aeruginosa ATCC 27853 assessed as potentiation of amoxicillin induced antibacterial activity after 24 hrs by agar well diffusion method; outline: as §3
[23] = system: Escherichia coli ATCC 25922; assay: Inhibition of beta-lactamase in Escherichia coli ATCC 25922 assessed as potentiation of amoxicillin induced antibacterial activity at 10 to 100% amoxicillin to compound dilution after 24 hrs by agar well diffusion method; outline: as §3
[24] = molecular target: Beta-lactamase (Staphylococcus aureus) (UniProt P00807); assay: Inhibition of beta-lactamase in Staphylococcus aureus ATCC 25923 assessed as potentiation of amoxicillin induced antibacterial activity at 10 to 100% amoxicillin to compound dilution after 24 hrs by agar well diffusion method; outline: as §3
[25] = system: Bifidobacterium longum subsp. infantis; assay: Inhibition of beta-lactamase in Bifidobacterium infantis assessed as potentiation of amoxicillin induced antibacterial activity at 5% amoxicillin to compound dilution after 24 hrs by agar well diffusion method; outline: as §3
[26] = system: Bifidobacterium longum subsp. infantis; assay: Inhibition of beta-lactamase in Bifidobacterium infantis assessed as potentiation of amoxicillin induced antibacterial activity after 24 hrs by agar well diffusion method; outline: as §3
[27] = system: Bifidobacterium longum; assay: Antibacterial activity against Bifidobacterium infantis after 24 hrs by agar well diffusion method; type: functional, Bifidobacterium longum subsp. infantis
[28] = molecular target: Beta-lactamase (Escherichia coli) (UniProt Q53TY8); assay: Binding affinity to Escherichia coli beta-lactamase in phosphate buffer at pH 7.4 at 6 10^-5M after 3 mins by fluorescence titration analysis
Outline: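 Fixed compound concentration in phosphate buffer pH 7.4, titrated with 10 µl additions of 1 × 10^-6 M β-lactamase. Excitation was 280 or 290 nm depending on compound, with emission scanned 300–600 nm and slits 5–10 nm. Readings followed 3 min equilibration per addition in a 1 cm quartz cell, continuing to saturation.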

[29] = molecular target: Beta-lactamase (Pseudomonas aeruginosa) (UniProt Q79MP6); assay: Inhibition of beta-lactamase in Pseudomonas aeruginosa ATCC 27853 assessed as potentiation of amoxicillin induced antibacterial activity at 10 to 100% amoxicillin to compound dilution after 24 hrs by agar well diffusion method; outline: as §3
[30] = molecular target: Beta-lactamase (Pseudomonas aeruginosa) (UniProt Q79MP6); assay: Inhibition of beta-lactamase in Pseudomonas aeruginosa ATCC 27853 assessed as potentiation of amoxicillin induced antibacterial activity by measuring amoxicillin MIC after 24 hrs by agar well diffusion method (reference value: 1 ug/ml); outline: as §3
[31] = system: Escherichia coli ATCC 25922; assay: Inhibition of beta-lactamase in Escherichia coli ATCC 25922 assessed as potentiation of amoxicillin induced antibacterial activity after 24 hrs by agar well diffusion method; outline: as §3
[32] = molecular target: Beta-lactamase (Escherichia coli) (UniProt Q53TY8); assay: Binding affinity to Escherichia coli beta-lactamase assessed as chemical shift in phosphate buffer at pH 7.4 after 60 mins by NMR analysis

Row | MIC [3] [µg/mL] | MIC [4] [µg/mL] | MIC [5] [µg/mL] | MIC [6] [µg/mL] | Activity [9] | inhibition [11] | MIC [12] [µg/mL] | inhibition [14] | MIC [15] [µg/mL] | MIC [16] [µg/mL] | inhibition [17] | fractional inhibitory concentration index (FICI) [18] | inhibition [20] | Activity [21] | fractional inhibitory concentration index (FICI) [22] | inhibition [23] | SMILES | inhibition zone (IZ) [1] [mm] | inhibition zone (IZ) [2] [mm] | inhibition zone (IZ) [7] [mm] | inhibition zone (IZ) [8] [mm] | also measured
1 | 11.1 (≈ 28.5 µM) | 11.1 (≈ 28.5 µM) | 20 (≈ 51.3 µM) | 11.1 (≈ 28.5 µM) |  |  |  |  |  |  |  |  |  |  |  |  | N#C/C(=C\c1cnc(Nc2ccc(Cl)cc2)nc1)c1nc2ccccc2s1 | 35 | 40 | 30 | 30 | 
2 | 35.8 (≈ 102 µM) | 35.8 (≈ 102 µM) | 50 (≈ 143 µM) | 27.8 (≈ 79.6 µM) |  |  |  |  |  |  |  |  |  |  |  |  | N#C/C(=C\c1cnc(N2CCOCC2)nc1)c1nc2ccccc2s1 | 39 | 40 | 32 | 30 | 
3 | 27.8 (≈ 83.6 µM) | 27.8 (≈ 83.6 µM) | 27.8 (≈ 83.6 µM) | 27.8 (≈ 83.6 µM) |  |  |  |  |  |  |  |  |  |  |  |  | N#C/C(=C\c1cnc(N2CCOCC2)nc1)c1nc2ccccc2[nH]1 | 39 | 40 | 35 | 35 | 
4 | 1 (≈ 3.4 µM) | 1 (≈ 3.4 µM) | 8 (≈ 27.2 µM) | 8 (≈ 27.2 µM) | Active | Active | 0.1 | inactive | 0.1 | 0.8 | inactive | 0.2 | inactive | Active | 0.2 | Active | N#C/C(=C\c1cnc(N)nc1N)c1nc2ccccc2s1 | 40 | 47 | 32 | 28 | Activity [10]: Active; Activity [13]: Active; Activity [19]: Active; inhibition [24]: Active; inhibition [25]: inactive; fractional inhibitory concentration index (FICI) [26]: 0.2; MIC [27]: 1 µg/mL (≈ 3.4 µM); Activity [28]: Active; inhibition [29]: Active; MIC [30]: 0.8 µg/mL; fractional inhibitory concentration index (FICI) [31]: 0.2
5 | 9 (≈ 24.1 µM) | 9 (≈ 24.1 µM) | 13 (≈ 34.9 µM) | 9 (≈ 24.1 µM) | Active | Active | 0.9 | inactive | 0.9 | 0.9 | inactive | 0.2 | inactive | Active | 0.2 | Active | N#C/C(=C\c1cnc(Nc2ccc(Cl)cc2)nc1)c1nc2ccccc2[nH]1 | 40 | 40 | 32 | 28 | inhibition [24]: Active; inhibition [25]: inactive; fractional inhibitory concentration index (FICI) [26]: 0.2; MIC [27]: 9 µg/mL (≈ 24.1 µM); Activity [28]: Active; inhibition [29]: Active; MIC [30]: 1.3 µg/mL; fractional inhibitory concentration index (FICI) [31]: 0.2; Activity [32]: Active
